Results published in ChEMBL document CHEMBL5247680, “Design, Synthesis, and Biological Activity of Thioguanine-Modified Pleuromutilin Derivatives” (ACS Med Chem Lett, 2023).
Values after ≈ are worked out from the molar mass of the structure shown. Active and inactive are the calls of the source. The rule behind the calls is not given here.

Columns and labels:
Staphylococcus aureus [1] = experiment: Antibacterial activity against Methicillin-resistant Staphylococcus aureus ATCC 33591 assessed as bacterial growth inhibition incubated for 20 to 24 hrs by microbroth serial dilution assay; type: functional; conditions: time 20-24 hrs
[2] = tested on: Staphylococcus epidermidis; experiment: Selectivity ratio of MBC for antibacterial activity against Methicillin-sensitive Staphylococcus epidermidis […] to MIC for antibacterial activity against Methicillin-sensitive Staphylococcus epidermidis […]; type: functional
Staphylococcus aureus [3] = experiment: Antibacterial activity against Staphylococcus aureus ATCC 25923 assessed as bacterial growth inhibition incubated for 20 to 24 hrs by microbroth serial dilution assay; type: functional; conditions: time 20-24 hrs
Staphylococcus aureus [4] = experiment: Antibacterial activity against Methicillin-sensitive Staphylococcus aureus ATCC 29213 assessed as bacterial growth inhibition incubated for 20 to 24 hrs by microbroth serial dilution assay
[5] = tested on: Staphylococcus epidermidis; experiment: Antibacterial activity against Methicillin-sensitive Staphylococcus epidermidis ATCC 12228 assessed as bacterial growth inhibition incubated for 20 to 24 hrs by microbroth serial dilution assay; type: functional; conditions: time 20-24 hrs
Staphylococcus aureus [6] = experiment: Selectivity ratio of MBC for antibacterial activity against Methicillin-sensitive Staphylococcus aureus ATCC 29213 to MIC for antibacterial activity against Methicillin-sensitive Staphylococcus aureus ATCC 29213
[7] = tested on: Staphylococcus epidermidis; experiment: Antibacterial activity against Methicillin-resistant Staphylococcus epidermidis ATCC 51625 assessed as bacterial growth inhibition incubated for 20 to 24 hrs by microbroth serial dilution assay; type: functional; conditions: time 20-24 hrs
Staphylococcus aureus [8] = experiment: Selectivity ratio of MBC for antibacterial activity against Methicillin-resistant Staphylococcus aureus ATCC 33591 to MIC for antibacterial activity against Methicillin-resistant Staphylococcus aureus ATCC 33591; type: functional
Staphylococcus aureus [9] = experiment: Antibacterial activity against Methicillin-resistant Staphylococcus aureus ATCC 43300 assessed as bacterial growth inhibition incubated for 20 to 24 hrs by microbroth serial dilution assay; type: functional; conditions: time 20-24 hrs
[10] = tested on: Staphylococcus epidermidis; experiment: Selectivity ratio of MBC for antibacterial activity against Methicillin-resistant Staphylococcus epidermidis ATCC 51625 to MIC for antibacterial activity against Methicillin-resistant Staphylococcus epidermidis ATCC 51625; type: functional
Staphylococcus aureus [11] = experiment: Selectivity ratio of MBC for antibacterial activity against Staphylococcus aureus to MIC for antibacterial activity against Staphylococcus aureus; type: functional
Staphylococcus aureus [12] = experiment: Selectivity ratio of MBC for antibacterial activity against Methicillin-resistant Staphylococcus aureus ATCC 43300 to MIC for antibacterial activity against Methicillin-resistant Staphylococcus aureus ATCC 43300; type: functional
Staphylococcus aureus [13] = experiment: Antibacterial activity against Methicillin-resistant Staphylococcus aureus ATCC 33591 assessed as bacterial growth inhibition at 1 to 2 times MIC measured upto 24 hrs by time kill assay; type: functional, organism-based
Procedure, shortened: (§1)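 MRSA ATCC 33591 time-kill curves at 1×, 2× and 4× MIC, with a tiamulin positive control and an untreated growth control. Viable counts were taken as CFU·mL⁻¹ at time points through incubation, including 2, 8 and 12 h.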

Staphylococcus aureus [14] = experiment: Antibacterial activity against Methicillin-resistant Staphylococcus aureus ATCC 33591 assessed as bacterial bactericidal effect at 1 to 2 times MIC measured upto 24 hrs by time kill assay; type: functional, organism-based; procedure, shortened: as §1
Staphylococcus aureus [15] = experiment: Antibacterial activity against Methicillin-resistant Staphylococcus aureus ATCC 33591 assessed as bacterial colony inhibition at 1 to 2 times MIC measured upto 24 hrs by time kill assay; type: functional, organism-based; procedure, shortened: as §1
Staphylococcus aureus [16] = experiment: In vivo Antibacterial activity against Methicillin-resistant Staphylococcus aureus in ICR mouse thigh infection model assessed as reduction in bacterial load at 40 mg/kg, IP by […]; type: functional

| Compound | MIC (Staphylococcus aureus [1]) | Ratio [2] | MIC (Staphylococcus aureus [3]) | MIC (Staphylococcus aureus [4]) | MIC [5] | Ratio (Staphylococcus aureus [6]) | MIC [7] | Ratio (Staphylococcus aureus [8]) | MIC (Staphylococcus aureus [9]) | Ratio [10] | Ratio (Staphylococcus aureus [11]) | Ratio (Staphylococcus aureus [12]) | Activity (Staphylococcus aureus [13]) | Activity (Staphylococcus aureus [14]) | Activity (Staphylococcus aureus [15]) | Activity (Staphylococcus aureus [16]) |
| --- | --- | --- | --- | --- | --- | --- | --- | --- | --- | --- | --- | --- | --- | --- | --- | --- |
| C=C[C@]1(C)C[C@@H](OC(=O)CSc2nc(NC(=O)CN3CCCC3)nc3[nH]cnc23)[C@@]2(C)C3C(=O)CC[C@@]3(CC[C@H]2C)[C@@H](C)[C@@H]1O (stereo partly specified) | 2 mg/L (≈ 3.13 µM) | >4 | 2 mg/L (≈ 3.13 µM) | 2 mg/L (≈ 3.13 µM) | 2 mg/L (≈ 3.13 µM) | 4 | 1 mg/L (≈ 1.57 µM) | 4 | 1 mg/L (≈ 1.57 µM) | 4 | >4 | – | – | – | – | – |
| C=C[C@]1(C)C[C@@H](OC(=O)CSc2nc(N)nc3c2ncn3C(=O)NCc2ccccc2OC)[C@@]2(C)C3C(=O)CC[C@@]3(CC[C@H]2C)[C@@H](C)[C@@H]1O (stereo partly specified) | 0.125 mg/L (≈ 0.181 µM) | >4 | 0.125 mg/L (≈ 0.181 µM) | 0.0625 mg/L (≈ 0.0905 µM) | 0.0156 mg/L (≈ 0.0226 µM) | 2 | 0.0625 mg/L (≈ 0.0905 µM) | 4 | 0.0625 mg/L (≈ 0.0905 µM) | – | >4 | – | – | – | – | – |
| C=C[C@]1(C)C[C@@H](OC(=O)CSc2nc(N)nc3c2ncn3C(=O)Nc2cccc(NC(=O)OC(C)(C)C)c2)[C@@]2(C)C3C(=O)CC[C@@]3(CC[C@H]2C)[C@@H](C)[C@@H]1O (stereo partly specified) | 0.25 mg/L (≈ 0.328 µM) | >4 | 0.25 mg/L (≈ 0.328 µM) | 0.25 mg/L (≈ 0.328 µM) | 0.0156 mg/L (≈ 0.0205 µM) | 2 | 0.125 mg/L (≈ 0.164 µM) | 4 | 0.25 mg/L (≈ 0.328 µM) | – | >4 | – | – | – | – | – |
| C=C[C@]1(C)C[C@@H](OC(=O)CSC(C)(C)CNC(=O)[C@H](N)C(C)C)[C@]2(C)[C@H](C)CC[C@]3(CCC(=O)[C@H]32)[C@@H](C)[C@@H]1O [VALNEMULIN] | 0.25 mg/L (≈ 0.443 µM) | >4 | 0.25 mg/L (≈ 0.443 µM) | 0.125 mg/L (≈ 0.221 µM) | 2 mg/L (≈ 3.54 µM) | >4 | 0.125 mg/L (≈ 0.221 µM) | – | 0.125 mg/L (≈ 0.221 µM) | – | 1 | 4 | – | – | – | – |
| C=C[C@]1(C)C[C@@H](OC(=O)CSc2nc(N)nc3c2ncn3C(=O)NCc2cccc(OC)c2)[C@@]2(C)C3C(=O)CC[C@@]3(CC[C@H]2C)[C@@H](C)[C@@H]1O (stereo partly specified) | 0.125 mg/L (≈ 0.181 µM) | >4 | 0.125 mg/L (≈ 0.181 µM) | 0.0625 mg/L (≈ 0.0905 µM) | 0.0156 mg/L (≈ 0.0226 µM) | 4 | 0.0625 mg/L (≈ 0.0905 µM) | 4 | 0.125 mg/L (≈ 0.181 µM) | 2 | >4 | – | – | – | – | – |
| C=C[C@]1(C)C[C@@H](OC(=O)CSCCN(CC)CC)[C@]2(C)[C@H](C)CC[C@]3(CCC(=O)[C@H]32)[C@@H](C)[C@@H]1O [TIAMULIN] | 1 mg/L (≈ 2.03 µM) | >4 | 2 mg/L (≈ 4.05 µM) | 1 mg/L (≈ 2.03 µM) | 0.5 mg/L (≈ 1.01 µM) | >4 | 1 mg/L (≈ 2.03 µM) | – | 2 mg/L (≈ 4.05 µM) | – | 4 | – | Active | inactive | Active | 1 10^7CFU/g |
| C=C[C@]1(C)C[C@@H](OC(=O)CSc2nc(N)nc3c2ncn3C(=O)c2ccc(OC)cc2)[C@@]2(C)C3C(=O)CC[C@@]3(CC[C@H]2C)[C@@H](C)[C@@H]1O (stereo partly specified) | 0.5 mg/L (≈ 0.755 µM) | >4 | 0.25 mg/L (≈ 0.378 µM) | 0.5 mg/L (≈ 0.755 µM) | < 0.0078 mg/L | – | 0.25 mg/L (≈ 0.378 µM) | – | 0.125 mg/L (≈ 0.189 µM) | 4 | >4 | – | – | – | – | – |
| C=C[C@]1(C)C[C@@H](OC(=O)CSc2nc(NC(=O)CN3CCOCC3)nc3[nH]cnc23)[C@@]2(C)C3C(=O)CC[C@@]3(CC[C@H]2C)[C@@H](C)[C@@H]1O (stereo partly specified) | 1 mg/L (≈ 1.53 µM) | >4 | 0.5 mg/L (≈ 0.764 µM) | 1 mg/L (≈ 1.53 µM) | 0.0156 mg/L (≈ 0.0238 µM) | >4 | 0.125 mg/L (≈ 0.191 µM) | >4 | 1 mg/L (≈ 1.53 µM) | – | – | >4 | – | – | – | – |
| C=C[C@]1(C)C[C@@H](OC(=O)CSc2nc(N)nc3c2ncn3C(=O)Nc2ccc(F)cc2)[C@@]2(C)C3C(=O)CC[C@@]3(CC[C@H]2C)[C@@H](C)[C@@H]1O (stereo partly specified) | 0.125 mg/L (≈ 0.188 µM) | >4 | 0.125 mg/L (≈ 0.188 µM) | 0.25 mg/L (≈ 0.376 µM) | 0.0156 mg/L (≈ 0.0235 µM) | 2 | 0.125 mg/L (≈ 0.188 µM) | – | 0.125 mg/L (≈ 0.188 µM) | 4 | >4 | – | – | – | – | – |
| C=C[C@]1(C)C[C@@H](OC(=O)CSc2nc(N)nc3c2ncn3C(=O)Nc2cccc(C(F)(F)F)c2)[C@@]2(C)C3C(=O)CC[C@@]3(CC[C@H]2C)[C@@H](C)[C@@H]1O (stereo partly specified) | 0.25 mg/L (≈ 0.35 µM) | >4 | 0.25 mg/L (≈ 0.35 µM) | 0.125 mg/L (≈ 0.175 µM) | 0.0156 mg/L (≈ 0.0218 µM) | – | 0.125 mg/L (≈ 0.175 µM) | – | 0.25 mg/L (≈ 0.35 µM) | 4 | >4 | – | – | – | – | – |
| C=C[C@]1(C)C[C@@H](OC(=O)CSc2nc(N)nc3c2ncn3C(=O)OCC)[C@@]2(C)C3C(=O)CC[C@@]3(CC[C@H]2C)[C@@H](C)[C@@H]1O (stereo partly specified) | 0.25 mg/L (≈ 0.417 µM) | >4 | 0.25 mg/L (≈ 0.417 µM) | 0.125 mg/L (≈ 0.208 µM) | < 0.0078 mg/L | >4 | 0.25 mg/L (≈ 0.417 µM) | – | 0.125 mg/L (≈ 0.208 µM) | – | 4 | >4 | – | – | – | – |
| C=C[C@]1(C)C[C@@H](OC(=O)CSc2nc(N)nc3[nH]cnc23)[C@@]2(C)C3C(=O)CC[C@@]3(CC[C@H]2C)[C@@H](C)[C@@H]1O (stereo partly specified) | 0.125 mg/L (≈ 0.237 µM) | >4 | 0.25 mg/L (≈ 0.474 µM) | 0.125 mg/L (≈ 0.237 µM) | 0.125 mg/L (≈ 0.237 µM) | – | 0.125 mg/L (≈ 0.237 µM) | 4 | 0.125 mg/L (≈ 0.237 µM) | 2 | >4 | – | – | – | – | – |
| C=C[C@]1(C)C[C@@H](OC(=O)CSc2nc(NC(=O)CN3CCN(C)CC3)nc3[nH]cnc23)[C@@]2(C)C3C(=O)CC[C@@]3(CC[C@H]2C)[C@@H](C)[C@@H]1O (stereo partly specified) | 16 mg/L (≈ 24 µM) | >4 | 16 mg/L (≈ 24 µM) | 8 mg/L (≈ 12 µM) | 4 mg/L (≈ 5.99 µM) | 4 | 1 mg/L (≈ 1.5 µM) | – | 32 mg/L (≈ 47.9 µM) | – | >4 | – | – | – | – | – |
| C=C[C@]1(C)C[C@@H](OC(=O)CSc2nc(N)nc3c2ncn3C(=O)Nc2ccccc2OC)[C@@]2(C)C3C(=O)CC[C@@]3(CC[C@H]2C)[C@@H](C)[C@@H]1O (stereo partly specified) | 0.125 mg/L (≈ 0.185 µM) | >4 | 0.25 mg/L (≈ 0.369 µM) | 0.125 mg/L (≈ 0.185 µM) | 0.0156 mg/L (≈ 0.023 µM) | 2 | 0.125 mg/L (≈ 0.185 µM) | – | 0.25 mg/L (≈ 0.369 µM) | – | >4 | – | – | – | – | – |
